# Published values of several laboratories.
# Each line is one published result; the experiments were not run side by side.
# Matrix: Caco-2
Compound,setting,Papp A→B
C[C@H]1[C@H](NC(=O)/C(=N\OC(C)(C)C(=O)O)c2csc(N)n2)C(=O)N1S(=O)(=O)O,"5 µM, 2 h",0.09 ×10⁻⁶ cm/s
COc1ccc([C@@H]2CC(=O)c3c(O)cc(O)cc3O2)cc1O,"100 µg/mL, 2 h",3.95 ×10⁻⁶ cm/s
CCCCCCOC(=O)NC(=N)c1ccc(NCc2nc3cc(C(=O)N(CCC(=O)OCC)c4ccccn4)ccc3n2C)cc1,"5 µM, 2 h",0.0021 ×10⁻⁶ cm/s
NCCOCC(=O)N1CCC[C@H](C(=O)NCc2nc(-c3ccc(C(F)(F)F)cc3)cs2)C1,pH 7.4,0.1 ×10⁻⁶ cm/s
O=c1c2cc(Cl)c(CO)cc2[nH]c(=S)n1Cc1cccnc1,"10 µM, 90 min, pH 7.4",12.3 ×10⁻⁶ cm/s
CC[C@]1(O)C[C@@H]2CN(CCc3c([nH]c4ccccc34)[C@@](C(=O)OC)(c3cc4c(cc3OC)N(C)[C@H]3[C@@](O)(C(=O)OC)[C@H](OC(C)=O)[C@]5(CC)C=CCN6CC[C@]43[C@@H]65)C2)C1,"10 µM, 2 h",1.69 ×10⁻⁶ cm/s
O=c1c(O[C@@H]2O[C@H](CO)[C@H](O)[C@H](O)[C@H]2O)c(-c2ccc(O)c(O)c2)oc2cc(O)cc(O)c12,50 µg/mL,0.256 ×10⁻⁶ cm/s
N#Cc1ccc(C[C@H](Nc2nnc(-c3ccc(F)cc3)s2)C(=O)N2CCc3ccccc32)cc1,"100 µM, 2 h",11.2 ×10⁻⁶ cm/s
COCC(=O)OCc1cc2[nH]c(=S)n(Cc3cccnc3)c(=O)c2cc1Cl,"10 µM, 90 min, pH 7.4",0.2 ×10⁻⁶ cm/s
N[C@@H](COCC(=O)N1CCC[C@H](C(=O)NCc2nc(-c3ccc(C(F)(F)F)cc3)cs2)C1)c1ccccc1,pH 7.4,8.5 ×10⁻⁶ cm/s
CCN1CCCC1CNC(=O)c1cc(S(N)(=O)=O)ccc1OC (centres unmarked),"5 µM, 2 h",0.16 ×10⁻⁶ cm/s
CC(C)(N)COCC(=O)N1CCC[C@H](C(=O)NCc2nc(-c3ccc(C(F)(F)F)cc3)cs2)C1,pH 7.4,0.18 ×10⁻⁶ cm/s
Oc1cc(O)c2c(c1)O[C@H](c1ccc(O)c(O)c1)[C@@H](O)C2,"100 µg/mL, 2 h",11.7 ×10⁻⁶ cm/s
O=c1cc(-c2ccc(O)cc2)oc2c([C@@H]3O[C@H](CO)[C@@H](O)[C@H](O)[C@H]3O)c(O)cc(O)c12,50 µg/mL,0.254 ×10⁻⁶ cm/s
O=c1c(-c2ccc(O)cc2)coc2c([C@@H]3O[C@H](CO)[C@@H](O)[C@H](O)[C@H]3O)c(O)ccc12,"100 µg/mL, 2 h",45.7 ×10⁻⁶ cm/s
CC(C)NCC(O)COc1cccc2ccccc12 (centres unmarked),"5 µM, 2 h",12.6 ×10⁻⁶ cm/s
Cc1ccc2[nH]c(=S)n(Cc3cccnc3)c(=O)c2c1,"10 µM, 90 min, pH 7.4",35.4 ×10⁻⁶ cm/s
C[C@@H]1O[C@@H](OC[C@H]2O[C@@H](Oc3c(-c4ccc(OCCO)c(OCCO)c4)oc4cc(OCCO)cc(O)c4c3=O)[C@H](O)[C@@H](O)[C@@H]2O)[C@H](O)[C@H](O)[C@H]1O,"100 µg/mL, 2 h",6.15 ×10⁻⁶ cm/s
CCOCC(=O)N1CCC[C@H](C(=O)NCc2nc(-c3ccc(C#N)nc3)cs2)C1,pH 7.4,13 ×10⁻⁶ cm/s
C[C@@H]1O[C@@H](O[C@H]2[C@H](Oc3cc(O)c4c(c3)O[C@H](c3ccc(O)cc3)CC4=O)O[C@H](CO)[C@@H](O)[C@@H]2O)[C@H](O)[C@H](O)[C@H]1O,"100 µg/mL, 2 h",21 ×10⁻⁶ cm/s
CN(C)CC(=O)OCc1cc2[nH]c(=S)n(Cc3cccnc3)c(=O)c2cc1Cl,"10 µM, 90 min, pH 7.4",42.5 ×10⁻⁶ cm/s
O=C(N[C@@H](c1ccccc1)[C@H]1CCCN1)C1=CN(c2ncnc3[nH]ccc23)CCS1,"10 µM, pH 6.5",< 0.3 ×10⁻⁶ cm/s
C[C@@H]1O[C@@H](OC[C@H]2O[C@@H](Oc3c(-c4ccc(O)c(O)c4)oc4cc(O)cc(O)c4c3=O)[C@H](O)[C@@H](O)[C@@H]2O)[C@H](O)[C@H](O)[C@H]1O,100 µg/mL,0.304 ×10⁻⁶ cm/s
N#Cc1ccc(C[C@H](NC(=O)c2cc3cc(F)ccc3[nH]2)C(=O)N2CCc3ccccc32)cc1,"100 µM, 2 h",1.2 ×10⁻⁶ cm/s
CNC(C)(C)COCC(=O)N1CCC[C@H](C(=O)NCc2nc(-c3ccc(C(F)(F)F)cc3)cs2)C1,pH 7.4,0.19 ×10⁻⁶ cm/s
O=C(CCc1ccc(O)cc1)c1c(O)cc(O)cc1O[C@@H]1O[C@H](CO)[C@@H](O)[C@H](O)[C@H]1O,"100 µg/mL, 2 h",2.94 ×10⁻⁶ cm/s
COc1ccccc1OCCNCC(O)COc1cccc2[nH]c3ccccc3c12 (centres unmarked),"5 µM, 2 h",4.98 ×10⁻⁶ cm/s
C[C@H]1O[C@@H](O[C@H]2[C@@H](O)C[C@H](O[C@H]3[C@@H](O)C[C@H](O[C@H]4CC[C@@]5(C)[C@H](CC[C@@H]6[C@@H]5C[C@@H](O)[C@]5(C)[C@@H](C7=CC(=O)OC7)CC[C@]65O)C4)O[C@@H]3C)O[C@@H]2C)C[C@H](O)[C@@H]1O,"10 µM, 2 h",0.48 ×10⁻⁶ cm/s
COc1cc(NC(=O)Cn2cc(Cl)c3cc(F)c(-c4cnn(C)c4)cc32)cc(OC)c1OC,,0.08 ×10⁻⁶ cm/s
O=c1c2cc(Cl)ccc2[nH]c(=S)n1Cc1ccc(-c2nnn[nH]2)nc1,"10 µM, 90 min, pH 7.4",< 0.51 ×10⁻⁶ cm/s
O=C(NCc1nc(-c2ccc(C(F)(F)F)cc2)cs1)[C@H]1CCCN(C(=O)COCCN2CCCC2)C1,pH 7.4,1.8 ×10⁻⁶ cm/s
COc1cc(C2Oc3cc([C@H]4Oc5cc(O)cc(O)c5C(=O)[C@@H]4O)ccc3OC2CO)ccc1O (some centres unmarked),"100 µg/mL, 2 h",19 ×10⁻⁶ cm/s
CN(C)CCc1c[nH]c2ccc(C[C@H]3COC(=O)N3)cc12,"5 µM, 2 h",0.56 ×10⁻⁶ cm/s
N#Cc1ccc(C[C@H](Nc2c(Nc3ccc(Br)cc3)c(=O)c2=O)C(=O)N2CCc3ccccc32)cc1,"100 µM, 2 h",2 ×10⁻⁶ cm/s
COc1ccc(-c2coc3cc(O)ccc3c2=O)cc1,"100 µg/mL, 2 h",4.66 ×10⁻⁶ cm/s
